Test results reported in ChEMBL document CHEMBL1781951, “Theonellasterols and conicasterols from Theonella swinhoei. Novel marine natural ligands for human nuclear receptors” (J Med Chem, 2011).
Activity calls are given as the source filed them. No cut-off for these calls is given here.

Legend:
[1] = target: T1, Bile acid receptor (Homo sapiens) (UniProt Q96RI1); test: Partial agonist activity at human FXR expressed in human HepG2 cells assessed as induction of transactivation at 10 uM after 18 hrs by luciferase reporter gene assay; assay type: functional, cell-based
T1 sequence (whole entry): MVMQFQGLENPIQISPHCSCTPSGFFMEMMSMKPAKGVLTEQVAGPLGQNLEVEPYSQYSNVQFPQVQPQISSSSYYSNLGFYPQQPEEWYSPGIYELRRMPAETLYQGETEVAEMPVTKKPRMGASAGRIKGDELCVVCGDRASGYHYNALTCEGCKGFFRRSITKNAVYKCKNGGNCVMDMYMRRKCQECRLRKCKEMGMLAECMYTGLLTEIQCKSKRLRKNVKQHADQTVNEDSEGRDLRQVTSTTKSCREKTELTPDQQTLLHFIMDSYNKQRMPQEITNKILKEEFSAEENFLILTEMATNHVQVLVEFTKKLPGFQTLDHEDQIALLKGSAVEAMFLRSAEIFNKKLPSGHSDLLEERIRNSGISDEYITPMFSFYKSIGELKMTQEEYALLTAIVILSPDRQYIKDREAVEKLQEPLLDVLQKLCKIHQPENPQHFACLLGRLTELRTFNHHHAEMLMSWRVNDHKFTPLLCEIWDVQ
Method in brief: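 HepG2 cells (5 × 10^5 cells/well) were transiently transfected using Fugene HD with pSG5-FXR, pSG5-RXR, pCMV-β-gal and a p(hsp27)-TK-LUC reporter carrying the hsp27 IR1 FXR response element. At 48 h post-transfection, cells were stimulated 18 h with test agent at 10 μM; 10 μM CDCA served as reference. Luciferase was normalized to β-gal; P < 0.05 vs untreated, n = 4.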

[2] = target: T1, Bile acid receptor (Homo sapiens); test: Agonist activity at human FXR expressed in human HepG2 cells assessed as induction of OSTalpha mRNA expression at 50 uM by quantitative RT-PCR analysis; assay type: functional, cell-based
Method in brief: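 HepG2 cells were primed with 10 μM CDCA alone or with 50 μM test agent. cDNA (50 ng template) was amplified by SYBR Green qPCR with 0.2 μM of each primer over 40 cycles (95/55/72 °C) in triplicate. Expression was normalized to GAPDH and reported as 2^ΔΔCT relative to untreated cells.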

[3] = target: T1, Bile acid receptor (Homo sapiens); test: Antagonist activity at human FXR expressed in HepG2 cells assessed as inhibition of CDCA-induced transactivation at 50 uM after 18 hrs by luciferase reporter gene assay

In the case of `C=C1[C@@H](O)CC[C@]2(C)C3=C(CC[C@@H]12)[C@]1(O)[C@@H](O)C[C@H]([C@H](C)CC[C@H](CC)C(C)C)[C@@]1(C)C[C@@H]3O`, the Activity [1] was “Active”, the Activity [2] was “Active” and the inhibition [3] was “Active”.

`C=C1[C@@H](O)CC[C@@]2(C)[C@H]1CCC1=C3[C@H](O)C[C@H]([C@H](C)CC[C@@H](C)C(C)C)[C@@]3(C)CC[C@@]12O` was tested, and the Activity [1] was “inactive” and the inhibition [3] was “Active”.

For `C=C1[C@@H](O)CC[C@@]2(C)[C@H]1CCC1=C3[C@H](O)C[C@H]([C@H](C)CC[C@H](CC)C(C)C)[C@@]3(C)CC[C@@]12OC`, the Activity [1] was “inactive” and the inhibition [3] was “inactive”.

For `C=C1[C@@H](O)CC[C@]2(C)C3=C(CC[C@@H]12)[C@@H]1C(=O)C[C@H]([C@H](C)CC[C@H](CC)C(C)C)[C@@]1(C)CC3`, the Activity [1] was “inactive” and the inhibition [3] was “Active”.

With `C=C1[C@@H](O)CC[C@@]2(C)[C@H]1CCC1=C3[C@H](O)C[C@H]([C@H](C)CC[C@H](CC)C(C)C)[C@@]3(C)CC[C@@]12O` the Activity [1] was “inactive” and the inhibition [3] was “Active”.

In the case of `C=C1[C@@H](O)CC[C@]2(C)C3=CC[C@@]4(C)C(=CC[C@@H]4[C@H](C)CC[C@H](CC)C(C)C)C3=CC[C@@H]12`, the Activity [1] was “inactive” and the inhibition [3] was “Active”.

For `C=C1[C@@H](O)CC[C@]2(C)C3=C(CC[C@@H]12)[C@]1(O)[C@@H](O)C[C@H]([C@H](C)CC[C@H](CC)C(C)C)[C@@]1(C)C[C@H]3O`, the Activity [1] was “inactive” and the inhibition [3] was “inactive”.

For `C=C1[C@@H](O)CC[C@]2(C)C3=CC[C@@]4(C)C(=CC[C@@H]4[C@H](C)CC[C@@H](C)C(C)C)C3=CC[C@@H]12`, the Activity [1] was “inactive” and the inhibition [3] was “Active”.

For `C=C1[C@@H](O)CC[C@@]2(C)[C@H]1C[C@@H](O)C1=C3[C@H](O)C[C@H]([C@H](C)CC[C@H](CC)C(C)C)[C@@]3(C)CC[C@@H]12`, the Activity [1] was “inactive” and the inhibition [3] was “Active”.
